Reference: ChEMBL document CHEMBL4513216, “Probing the Open Global Health Chemical Diversity Library for Multistage-Active Starting Points for Next-Generation Antimalarials” (ACS Infect Dis, 2020)

test: Toxicity liver stage against HepG2, at 10uM; assay type: cell-based; set-up: test concentration 10 uM, cell line HepG2-A16-CD81EGFP; details: human, HepG2-A16-CD81EGFP cells; read-out: INHIBITION
Summary of the method: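 Uninfected HepG2-A16-CD81EGFP cells, 3 × 10^3 per well, 1536-well, plated on prespotted compound at 10 μM final, parasite-free screening media added to match infected plates; puromycin 10 μM positive, DMSO 0.5% negative; run in parallel with 48 h PbLuc assay at 37 °C, 5% CO2; viability by CellTiter-Glo luminescence, normalized to controls.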

Row | SMILES | cytotoxicity at 10 µM
1 | CC(=O)N1CCN(C(C)C)CC(COc2ccccc2)C1 (configuration not stated) | -28.8%
2 | COCCOc1cccc(C(=O)N2CCCCC2c2nccs2)c1 (configuration not stated) | -9.5%
3 | C[C@H]1C[C@H]2CN(C(=O)c3ccncn3)CC[C@H]2O1 | -20.9%
4 | COc1ccc(CC(=O)N2CCC[C@@H](N)[C@@H]2c2ccccc2F)cc1 | 2.49%
5 | COc1cc(CNc2nc(C3CC3)no2)cc(OC)c1OC | -0.291%
6 | COc1ccc(CNC(=O)C2(C#N)CCCC2)cc1 | -17.7%
7 | Cc1nc(C)c(C(=O)N2CCc3c(Cl)cccc32)o1 | -1.55%
8 | Cc1nc(C2CCCNC2)cc(N(Cc2nccn2C)C2CC2)n1 (configuration not stated) | -3.42%
9 | O=C(c1ccco1)N1C[C@@H]2CCN(c3cccnc3)C[C@@H]2C1 | -68.3%
10 | O=C(CNC(=O)c1ccccc1I)NCc1ccccc1F | 1.16%
11 | Cn1nccc1C(=O)N1CCOC(Cc2ccc(F)cc2)C1 (configuration not stated) | 5.08%
12 | Cc1cccc(C(C(=O)N2CC(c3ccccn3)C2)N(C)C)c1 (configuration not stated) | -13.1%
13 | O=C(CCCc1cn[nH]c1)N1CCOCC(O)C1 (configuration not stated) | -23%
14 | Cc1cnc(N2CCCC3(CCCN3CC(=O)N(C)C)C2)nc1 (configuration not stated) | -0.634%
15 | Cc1cc(N2CCN(CC(=O)N(C)C)CC2)nc(-c2ccncc2)n1 | -3.96%
16 | Cc1cc(C(F)(F)F)nn1CCCNC(=O)C1CCC1 | -12.2%
17 | Cc1ccccc1-n1cc(C2=CCN(CCN3CCOCC3)CC2)cn1 | -5.06%
18 | O=C(O)c1ccccc1-c1cnc(CNC(=O)C2CCOCC2)nc1 | -3.99%
19 | CCc1n[nH]c(C2CN(C(=O)c3ncoc3CC)CCO2)n1 (configuration not stated) | 0.567%
20 | COC1CCN(c2ccc(F)cc2CN(C)C(C)C(N)=O)CC1 (configuration not stated) | 9.13%
21 | CCc1nc(CN(C)C2CCN(CCc3ccccn3)C2)no1 (configuration not stated) | -0.168%
22 | CC(C)(C)C(=O)Nc1ccc(Oc2ccsc2C(=O)O)cc1 | 7.26%
23 | Cc1cnn(CCC(=O)N2CCC3(CCC(=O)N(CC4CC4)C3)CC2)c1 | -2.62%

Row | SMILES | cytotoxicity at 10 µM
24 | CC1CCC(NC(=O)c2nn(C)cc2I)CC1 (configuration not stated) | 11.8%
25 | Cc1ccc(CN2CCCn3cnc(COCC4CC4)c3C2)o1 | 8.82%
26 | CN(C)c1ncccc1C(=O)N1CCN(C2=NCC(C)(C)S2)CC1 | 5.03%
27 | Cc1ccccc1S(=O)(=O)N1CCc2c(ncnc2N(C)C)C1 | -16.6%
28 | COc1ccc(C2(c3nc(-c4cnn(C)c4)no3)CCOCC2)cc1 | 11.4%
29 | O=C(CO)N1CC[C@@H](N2CCN(c3ccccc3F)CC2)[C@H](O)C1 | -46%
30 | Cc1cccc(CN2CCC3(CCC(C(=O)N(C)C)O3)CC2)n1 (configuration not stated) | 3.14%
31 | COC(=O)c1cccn1C1CCN(Cc2cccc(C(N)=O)c2)CC1 | -4.7%
32 | O=C(Nc1cccnc1)C1=Cc2ccccc2OC1 | 4.19%
33 | Cc1cnn(CC2CCCCN2C(=O)c2cccc3c2OCO3)c1 (configuration not stated) | -4.89%
34 | CCN(Cc1ccc2c(c1)OCO2)C(=O)NC(C)Cn1ccnc1 (configuration not stated) | -13.2%
35 | Cc1cc(NC(=O)C(C)N2CCN(c3ccccc3F)CC2)no1 (configuration not stated) | 2.83%
36 | OCCN(Cc1cccnc1)c1ncc(Br)cn1 | 9.68%
37 | CC(=O)N1N=C(c2cccs2)OC1C(=O)NCCc1cccc(Cl)c1 (configuration not stated) | -1.66%
38 | COCCN1C[C@@H]2CN(C(=O)[C@H]3CCCO3)C[C@@H]2C1=O | 5.82%
39 | CC1(C)CN(Cc2csc(CS(C)(=O)=O)n2)Cc2ccccc21 | 6.38%
40 | CCOc1cc(CN(C)CCC#N)ccc1OC(F)F | -5.81%
41 | CC[C@H](C)Nc1ncc(-c2ccn(C3CCN(C(C)=O)CC3)n2)cn1 | -9.22%
42 | Cc1cccc(C(=O)N2CCCCC2c2ccc(CN(C)C)cc2)c1 (configuration not stated) | -0.909%
43 | Cc1cnn(CCC(=O)NCc2ccc(N(C)C)c(C)c2)c1 | -3.03%
44 | CC(c1cccc(F)c1)N1CCN(Cc2nccn2C)CC1 (configuration not stated) | -7.81%
45 | CCn1cnnc1C1CCN(C(=O)c2cc(C)c(C)s2)CC1 | -26.9%
46 | CN(C)CCn1nc(C2CCN(Cc3ccccc3)C2)c2cccnc21 (configuration not stated) | -7.47%

Row | SMILES | cytotoxicity at 10 µM
47 | CC1CCCN1Cc1cccc(C(=O)Nc2ccc3c(c2)CCC3=O)c1 (configuration not stated) | -30.9%
48 | CCN1CC[C@]2(CN(C(=O)[C@H]3CCCO3)C[C@H]2c2ccccc2)C1=O | 5.98%
49 | N#Cc1cccc(C(=O)N2CCC(Nc3cccnn3)CC2)c1 | -5.17%
50 | Cc1cc(C(=O)N2CCC(C)CC2)ccc1NS(C)(=O)=O | 3.09%
51 | CCOCCNS(=O)(=O)c1cc(C)c2nc(O)cc(C)c2c1 | -4.77%
52 | Cc1ccc2c(c1)OCCCC2NC1CCN(C)CC1 (configuration not stated) | 10.4%
53 | COCCN1CCN(Cc2ccco2)Cc2ccc(C)nc21 | 0.657%
54 | CCC1CN(C(=O)c2cccnc2O)CCC(=O)N1Cc1ccccc1 (configuration not stated) | 3.65%
55 | CNC(=O)CN1CCOCC2(CCCN(Cc3cccnc3)C2)C1 (configuration not stated) | -6.02%
56 | Cc1sc2nc(CCN)nc(N3CCS(=O)(=O)CC3)c2c1C | -44.1%
57 | CC(Cn1cccn1)NC(=O)C1=Cc2ccccc2OC1 (configuration not stated) | 2.86%
58 | COCCN(Cc1ccccn1)C(=O)CC1OCCc2sccc21 (configuration not stated) | -54.8%
59 | CCn1cc(-c2cc(C(F)F)n3nc(CC(=O)O)nc3n2)cn1 | -9.49%
60 | CCc1n[nH]c(C2CN(Cc3nnc(C4CCC4)o3)CCO2)n1 (configuration not stated) | -6.28%
61 | CC(C)NC(=O)NC[C@H]1OC[C@@H](NCc2ccccc2F)[C@@H]1O | -1.31%
62 | COc1ccc(C(=O)NC[C@H]2COCc3nc4cc(C)ccc4n32)cc1 | 2.52%
63 | CCN(CC)C(=O)CCCNC(=O)Cc1nc(-c2ccco2)oc1C | 1.57%
64 | COc1ccc(CN2CCSCC2)c(OC)c1 | 7.94%
65 | CC(C)OCCN1CCC(Nc2nccnc2C#N)CC1 | 2.72%
66 | CN(C)C(=O)N1CCCn2nc(CNC(=O)CCc3ccsc3)cc2C1 | -1.77%
67 | Cc1ccc(C2CC(=O)NCc3nc(N)sc32)cc1C (configuration not stated) | -8.47%
68 | COc1cc(OC)cc(N2CCC(NCc3cc[nH]n3)C2)c1 (configuration not stated) | 2.55%
69 | CCc1noc(CNC2CCCN(Cc3noc(C4CC4)n3)C2)n1 (configuration not stated) | -25.6%

Row | SMILES | cytotoxicity at 10 µM
70 | CC(=O)NCc1noc2c1CN(CCN1CCCC1)CC2 | -5.46%
71 | CC(=O)N1CCN(C(=O)CNc2c(C)cccc2OC(F)F)CC1 | 3.24%
72 | Cc1cc(-c2cc(F)ccc2C(=O)O)nc(C2CCCN(C)C2)n1 (configuration not stated) | -11.4%
73 | Cc1noc([C@@H]2C[C@H](NC(=O)NC3CCCCC3)CN2C)n1 | 3.23%
74 | CNC(=O)C1=NOC2(CCN(Cc3nccs3)C2)C1 (configuration not stated) | -73.4%
75 | COCc1ccc(C(=O)N2CCN(CC(C)O)CC2)cc1 (configuration not stated) | 0.0264%
76 | CN1CCc2c(C#N)c(NCCCN3CCOCC3)n3cnnc3c2C1 | -7.14%
77 | O=C(c1ccncc1)N1CCC(O)(Cn2ccc3ccncc32)CC1 | 1.93%
78 | CC1CCCN(CCNC(=O)c2cncnc2C(C)C)C1 (configuration not stated) | -10.6%
79 | C=c1ccoc1=C1NN=C(CNCCn2cccn2)O1 | -5.02%
80 | CC(C)N(C)CCCNC(=O)c1cnn(C(C)C)c1C(F)(F)F | 5.31%
81 | Cc1cc(CNC(=O)CCN2CCN(c3ccccn3)CC2)c(C)o1 | 1.71%
82 | COc1ccc(Cl)cc1NCC(=O)N(Cc1cccnc1)C1CC1 | 11.8%
83 | CN1CC(=O)N(c2ccccc2)CC12CCN(CC1CCOCC1)C2 (configuration not stated) | 4.22%
84 | O=C1CCNc2ccccc2CN1Cc1ccco1 | 1.22%
85 | CCC(CNC(C)=O)(OC)c1ccccc1 (configuration not stated) | 1.97%
86 | CCN(C)CC(C)Cn1cnc(-c2ccccc2)c1C (configuration not stated) | -3.06%
87 | c1cc(CNCC2Cn3nncc3CO2)cs1 (configuration not stated) | 6.13%
88 | O=C1CN(C(=O)c2cc3ccc(Br)cc3[nH]2)CCN1 | 0.549%
89 | CCn1cc(NC(=O)N2CCN(CCSc3ccccc3)CC2)cn1 | -0.095%
90 | Cn1nccc1C(=O)N1CCC(c2ncc(Cl)cc2S(C)(=O)=O)CC1 | 7.91%
91 | N[C@@H]1c2ccccc2C2(CCN(C(=O)c3ccc(=O)[nH]c3)CC2)[C@H]1O | 3.27%
92 | Cc1cc(CN2CC[C@H]3C[C@H](C(=O)N4CCC(C)CC4)O[C@H]3C2)no1 | 1.34%

Row | SMILES | cytotoxicity at 10 µM
93 | CC(=O)Nc1ccc2c(c1)CN(C(=O)c1ccco1)CC2 | 6.17%
94 | CCCn1nc2c(cc1=O)CN(CC(=O)N(C)c1nccs1)CC2 | 1.25%
95 | COCCC(=O)N1CC2(CCN(Cc3ccoc3)C2)C1 | 8.47%
96 | Cc1cccc(CN2CCOCC3(CCN(C4CCOCC4)C3)C2)n1 (configuration not stated) | -0.124%
97 | CCCn1cc(C(=O)NC2CCC(n3cnnc3)CC2)c(C)n1 (configuration not stated) | 0.642%
98 | COc1ccccc1C(C)CNC(=O)c1c(C)nn(C)c1OC (configuration not stated) | -11.4%
99 | COCCn1cc(C(=O)N2CCCC2c2ccncc2)c2ccccc21 (configuration not stated) | 10.7%
100 | CC(=O)N1CCN(C(=O)c2sc(-c3ccccc3F)nc2C)CC1 | -3.3%
101 | CN(C(=O)CN1CCCC1Cc1ccccc1)c1ccccc1 (configuration not stated) | 17.8%
102 | CCN(CC1CN(Cc2cccnc2)CCO1)c1cccnn1 (configuration not stated) | -14%
103 | COc1ccc(C(C)N2CCN(Cc3nccn3C)CC2)cc1Cl (configuration not stated) | -8.31%
104 | CCCNC(=O)c1nc2c(o1)CN(c1ncccn1)C2 | 1.95%
105 | Cc1cccn2cc(CN3CCC(N4CCN(C)C4=O)CC3)nc12 | 7.31%
106 | c1cc(-c2nccn2CCc2nc3c(s2)CCC3)ccn1 | 6.15%
107 | COc1ccc(-c2noc(Cn3cnc(C)c3)n2)c(OC)c1OC | -13.2%
108 | Cc1cc(F)ccc1N1CCC(N2C[C@@H](CN(C)C)[C@@H](CO)C2)CC1 | -12.1%
109 | Cc1cccc(C(=O)N2CCN(C)CC2)c1NC(=O)c1ccncc1 | -10.8%
110 | Fc1cc(Oc2ccc(C(F)(F)F)cn2)cc(F)c1CN1CCCC1 | 24%
111 | O=C(CN1CCSCC1c1ccccc1)N1CCCC1 (configuration not stated) | 7.34%
112 | Cn1cc(CC2CC(=O)N(Cc3ccc(Cl)cc3)C2=O)cn1 (configuration not stated) | -0.276%
